According to ChEMBL document CHEMBL4251576, “Synthesis and biological evaluation of curcumin inspired imidazo[1,2-a]pyridine analogues as tubulin polymerization inhibitors” (Eur J Med Chem, 2018):
pIC50: −log10 of the molar value. Activity calls are given as the source filed them. No cut-off for these calls is given here.

Tests used:
[1] = tested on: HGC-27; test: Cytotoxicity against human HGC27 cells assessed as inhibition of cell viability after 48 hrs by MTT assay; type: functional, cell-based; settings: HGC-27, 48 h
Outline: (§1)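 Cells were seeded at 2.5‒5 x 10^3 per well in DMEM or RPMI with 10% FBS and grown 24 h at 37 °C under CO2. Compounds diluted in medium were added alongside vehicle control for 48 h. MTT (0.5 mg/mL) was added for 4 h, formazan dissolved in DMSO and absorbance read at 570 nm. IC50 is the concentration giving 50% loss of viability; mean ± SD of three experiments, each in triplicate.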

[2] = tested on: PC-3; test: Induction of apoptosis in human PC3 cells assessed as necrotic cells at 4 uM after 24 hrs by FITC-annexin V/propidium iodide staining-based flow cytometric method (reference value: 0.32%); type: functional
[3] = tested on: PC-3; test: Induction of apoptosis in human PC3 cells assessed as early apoptotic cells at 4 uM after 24 hrs by FITC-annexin V/propidium iodide staining-based flow cytometric method (reference value: 7.62%); type: functional
[4] = tested on: PC-3; test: Induction of mitochondrial membrane depolarization in human PC3 cells at 4 uM after 24 hrs by JC1 staining-based flow cytometric method (reference value: 11.9%); type: functional
[5] = tested on: PC-3; test: Cell cycle arrest in human PC3 cells assessed as accumulation at subG1 phase at 2 uM after 24 hrs by propidium iodide staining-based flow cytometric method (reference value: 0.38%); type: functional
[6] = tested on: PC-3; test: Induction of apoptosis in human PC3 cells assessed as nuclei fragmentation at 1 to 2 uM after 48 hrs by DAPI staining-based fluorescence microscopic method; type: functional, cell-based
Outline: (§2)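 PC-3 cells (25000/well) adhered overnight, then treated 48 h at 1 or 2 µM. After PBS wash, fixed 20 min in 4% neutral buffered formalin, permeabilized 5 min with 0.2% Triton X, and stained 10 min at room temperature with DAPI (1 µg/mL). Nuclei viewed by fluorescence microscopy (ex 350 nm, em 460 nm, 200x).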

[7] = tested on: NCI-H460; test: Potency index, ratio of curcumin IC50 to test compound IC50 for human NCI-H460 cells; type: functional
[8] = tested on: PC-3; test: Induction of reactive oxygen species formation in human PC3 cells at 1 to 2 uM after 6 hrs by DCFDA staining-based flow cytometric method; type: functional, cell-based
Outline: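 PC-3 cells at 1 x 10^5 cells/mL adhered overnight, then exposed to 1 or 2 µM. Medium replaced with DCFDA (10 µM) for 0.5 h at room temperature in the dark; fluorescence read by flow cytometry (ex 488 nm, em 530 nm). Mean ± SEM of three experiments, one-way ANOVA with Dunnett's test.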

[9] = tested on: PC-3; test: Induction of apoptosis in human PC3 cells after 24 hrs by FITC-annexin V/propidium iodide staining-based flow cytometric method; type: functional, cell-based
[10] = tested on: PC-3; test: Induction of apoptosis in human PC3 cells assessed as nuclei condensation at 1 to 2 uM after 48 hrs by DAPI staining-based fluorescence microscopic method; type: functional, cell-based; outline: as §2
[11] = tested on: PC-3; test: Induction of apoptosis in human PC3 cells assessed as late apoptotic cells at 2 uM after 24 hrs by FITC-annexin V/propidium iodide staining-based flow cytometric method (reference value: 5.75%); type: functional
[12] = tested on: PC-3; test: Cytotoxicity against human PC3 cells assessed as inhibition of cell viability after 48 hrs by MTT assay; type: functional, cell-based; settings: PC-3, 48 h; outline: as §1
[13] = tested on: PC-3; test: Cell cycle arrest in human PC3 cells assessed as accumulation at G2/M phase at 2 uM after 24 hrs by propidium iodide staining-based flow cytometric method (reference value: 33.13%); type: functional
[14] = tested on: PC-3; test: Cell cycle arrest in human PC3 cells assessed as accumulation at S phase at 1 uM after 24 hrs by propidium iodide staining-based flow cytometric method (reference value: 8.08%); type: functional
[15] = Selectivity index, ratio of IC50 for human RWPE1 cells to IC50 for human PC3 cells; type: toxicity; settings: RWPE1 cells versus PC3 cells, read-out: Ratio IC50
[16] = tested on: DU-145; test: Cytotoxicity against human DU145 cells assessed as inhibition of cell viability after 48 hrs by MTT assay; type: functional, cell-based; settings: DU-145, 48 h; outline: as §1
[17] = tested on: PC-3; test: Induction of apoptosis in human PC3 cells assessed as appearance of horse-shoe shaped nuclei at 1 to 2 uM after 48 hrs by DAPI staining-based fluorescence microscopic method; type: functional, cell-based; outline: as §2
[18] = tested on: PC-3; test: Induction of apoptosis in human PC3 cells assessed as late apoptotic cells at 4 uM after 24 hrs by FITC-annexin V/propidium iodide staining-based flow cytometric method (reference value: 5.75%); type: functional
[19] = species: Sus scrofa; test: Inhibition of tubulin polymerization in porcine brain at 10 uM after 60 mins by fluorescence assay relative to control
Outline: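 Cell-free kit assay using porcine brain tubulin (2 mg/mL) in 80 mM PIPES pH 6.9 with 2.0 mM MgCl2, 0.5 mM EGTA, 1.0 mM GTP and glycerol; compound at 10 µM final, nocodazole as positive control. Polymerization tracked over time as fluorescence of a reporter incorporated into microtubules (ex 360 nm, em 440 nm), with inhibition relative to control.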

[20] = tested on: PC-3; test: Cell cycle arrest in human PC3 cells assessed as accumulation at S phase at 2 uM after 24 hrs by propidium iodide staining-based flow cytometric method (reference value: 8.08%); type: functional
[21] = tested on: DU-145; test: Potency index, ratio of curcumin IC50 to test compound IC50 for human DU145 cells; type: functional
[22] = tested on: PC-3; test: Induction of apoptosis in human PC3 cells assessed as destructive fragmentation of nuclei at 2 uM after 48 hrs by acridine orange/ethidium bromide staining-based fluorescence inverted microscopic method; type: functional, cell-based
Outline: (§3)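 PC-3 cells (25000/well) grown 24 h, then exposed 48 h to 0.5, 1 or 2 µM with DMSO control. After PBS wash, stained with acridine orange and ethidium bromide (10 µg/mL each) and imaged at once by fluorescence inverted microscopy (ex 488 nm, em 530 nm, 200x).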

[23] = tested on: PC-3; test: Induction of apoptosis in human PC3 cells assessed as necrotic cells at 2 uM after 24 hrs by FITC-annexin V/propidium iodide staining-based flow cytometric method (reference value: 0.32%); type: functional
[24] = tested on: PC-3; test: Induction of apoptosis in human PC3 cells assessed as chromatin condensation at 0.5 uM after 48 hrs by acridine orange/ethidium bromide staining-based fluorescence inverted microscopic method; type: functional, cell-based; outline: as §3
[25] = tested on: PC-3; test: Induction of apoptosis in human PC3 cells assessed as early apoptotic cells at 2 uM after 24 hrs by FITC-annexin V/propidium iodide staining-based flow cytometric method (reference value: 7.62%); type: functional
[26] = tested on: PC-3; test: Cell cycle arrest in human PC3 cells assessed as accumulation at G0/G1 phase at 2 uM after 24 hrs by propidium iodide staining-based flow cytometric method (reference value: 58.41%); type: functional
[27] = tested on: 4T1; test: Cytotoxicity against mouse 4T1 cells assessed as inhibition of cell viability after 48 hrs by MTT assay; type: functional, cell-based; settings: 4T1, 48 h; outline: as §1
[28] = tested on: PC-3; test: Induction of mitochondrial membrane depolarization in human PC3 cells after 24 hrs by JC1 staining-based flow cytometric method; type: functional, cell-based
[29] = tested on: PC-3; test: Induction of apoptosis in human PC3 cells assessed as blebbing of cell membrane at 0.5 uM after 48 hrs by acridine orange/ethidium bromide staining-based fluorescence inverted microscopic method; type: functional; outline: as §3
[30] = tested on: PC-3; test: Cell cycle arrest in human PC3 cells assessed as accumulation at G0/G1 phase after 24 hrs by propidium iodide staining-based flow cytometric method; type: functional

Work on COc1cc(OC)c(/C=C/C(=O)/C=C/c2nc3ccccn3c2-c2ccc(F)c(F)c2)c(OC)c1 yielded a pIC50 [1] of 5.66, an Activity [2] of 3.12% and an Activity [3] of 7.3%. The Activity [4] was 52.3%, the Activity [5] was 0.74% and the Activity [6] was “Active”. The “Ratio IC50” value [7] was 6.5, the Activity [8] was “Active” and the Activity [9] was “Dose-dependent effect”. The Activity [10] was “Active”, the Activity [11] was 27.94% and the pIC50 [12] was 5.68. It also gave an Activity [13] of 55.84%, an Activity [14] of 9.97% and a selectivity ratio [15] of 2. For the same compound, the pIC50 [16] was 5.53, the Activity [17] was “Active” and the Activity [18] was 48.34%. The inhibition [19] was 51.8%, the Activity [20] was 0.76% and the “Ratio IC50” value [21] was 11.1. For the same compound, the Activity [22] was “Active”, the Activity [23] was 1.32% and the Activity [24] was “Active”. The Activity [25] was 3.4%, the Activity [26] was 32.66% and the pIC50 [27] was 5.77. The Activity [28] was “Dose-dependent effect”, the Activity [29] was “Active” and the Activity [30] was “Dose-dependent effect”.
